# rCAG binder: binders of r(CAG) RNA repeats, primary screen, biochemical, fluorescence. 370,000 compounds, 1.3% hits. inhibition, % at 3 µM. AID 651821, 2012. r(CAG) RNA repeat, TO-PRO-1 dye displacement fluorescence;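 active = inhibition above the plate cutoff, the mean of all test compounds on that plate plus 3 SD, cut at about 35% in these data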;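 note: 0% = DMSO alone and 100% = 100 µM mitoxantrone as full dye displacement; higher means more dye released from RNA so lower well fluorescence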
# TAAR1 antagonist: human TAAR1 antagonists, primary screen, Fluo-8 calcium fluorescence, CHO RD-HGA16 cells; Trace amine-associated receptor 1 (Homo sapiens), Q96RJ0; antagonist; inhibition, % at 3 µM; 360,000 compounds, 1.5% hits;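 active = inhibition above a per-plate cutoff, the mean inhibition of test compounds on that plate plus 3 SD, cut at about 49% in these data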;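 note: 0% = DMSO plus EC80 beta-PEA response and 100% = DMSO alone without agonist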
# Target sequence (Q96RJ0 whole entry, looked up): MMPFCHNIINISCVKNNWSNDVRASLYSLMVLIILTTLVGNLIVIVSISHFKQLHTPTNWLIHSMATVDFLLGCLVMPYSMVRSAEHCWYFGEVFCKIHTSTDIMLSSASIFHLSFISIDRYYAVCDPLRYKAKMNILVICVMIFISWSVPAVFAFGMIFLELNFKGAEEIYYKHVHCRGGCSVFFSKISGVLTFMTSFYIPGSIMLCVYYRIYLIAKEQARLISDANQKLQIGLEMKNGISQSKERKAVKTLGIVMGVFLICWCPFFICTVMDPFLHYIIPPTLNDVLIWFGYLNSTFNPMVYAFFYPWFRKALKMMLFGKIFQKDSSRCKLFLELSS
#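 Test system – hTAAR1-expressing CHO RD-HGA16 cells, Gα16-coupled · Also added – β-PEA at EC80 concentration, post-compound challenge · Compound – 3 µM, single point · Incubation – dye loading 75 min at 37 °C, then 30 min room temperature · Measured by – Fluo-8 intracellular calcium dye fluorescence, real-time kinetic reads · Benchmarks – vehicle and agonist controls · Replicates – singlicate, one well per test compound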
# core dimer inh: inhibitors of HCV core protein dimerization, primary screen, biochemical, TR-FRET, high-throughput | TR-FRET GST/Flag-core106 dimerization, 1536-well | inhibition, % at 5 µM | 300,000 compounds, 0.33% hits | AID 1899, 2009;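 active = inhibition above the mean of all tested compounds plus 3 SD, set per screening campaign, cut at about 45% in these data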
#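 Assay system – GST-tagged and Flag-tagged HCV core protein residues 1-106 · Quantity – core106 proteins, GST 13.5 nM and Flag 17 nM · Benchmarks – unlabelled core106 and no-GST-core106 wells · Read-out basis – percent inhibition of core106 dimerization signal · Detection – time-resolved FRET, ex 340 nm, em 617 and 671 nm · Schedule – 4 h at 22.5 °C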
# TAAR1 ag: human TAAR1 agonists, primary screen, Fluo-8 calcium fluorescence, CHO RD-HGA16 cells; Trace amine-associated receptor 1 (Homo sapiens), Q96RJ0; vehicle wells 0%, saturating PEA agonist 100%; activation, % at 3 µM; 360,000 compounds, 0.99% hits; AID 624467, 2012;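 active = activation above the mean activation of all test compounds in the run plus 3 SD, cut at about 38% in these data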
#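 Assay system – CHO-derived RD-HGA16 cells with stable Gα16 and human TAAR1 · Compound dosing – one-point dosing at 3 µM (nominal) · Incubation – 17-24 h seeding, 75 min 37 °C dye, 30 min RT · Measured by – kinetic Fluo-8 calcium fluorescence · Control set – DMSO vehicle as 0%, PEA at EC100 as 100% · Repeats – single well for each compound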
# NS3 helicase inh: inhibitors of HCV NS3 helicase, primary screen, biochemical, Cy5 molecular beacon fluorescence. 290,000 compounds, 0.56% hits. Hepatitis C virus NS3 helicase. inhibition, % at 10.9 µM. NS3 helicase DNA unwinding;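 active = inhibition above the mean of all tested compounds plus 3 SD, set per campaign, cut at about 35% in these data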;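 note: 0% = DMSO wells and 100% = thioflavine S control wells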
#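 assay system = NS3 helicase fragment of HCV | buffer or medium = MOPS pH 6.5, MgCl2, DTT, Tween20, BSA | timing = 60 min unwinding reaction at 25 °C after ATP addition | signal = Cy5 beacon fluorescence read at start and 1 h | read-out basis = % inhibition of unwinding | control set = low DMSO, high thioflavine S at 110 µM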
# NS3 helicase cf: HCV NS3 helicase inhibitors, retest, confirmation, biochemical, Cy5 molecular beacon fluorescence, triplicate; inhibition, % at 10.9 µM; 1,600 compounds, 31% hits; AID 1943, 2009; NS3 helicase DNA unwinding; shares compounds with NS3 helicase inh;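 active = inhibition above the mean of all tested compounds plus 3 SD, cutoff set per campaign, cut at about 36% in these data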
# DNA FID counter: compounds displacing fluorescent DNA intercalator, artefact control for HCV NS3 helicase inhibitor project, biochemical, FID fluorescence, triplicate. shares compounds with NS3 helicase inh. inhibition, % at 7.9 µM. DNA fluorescent intercalator displacement. 1,600 compounds, 4% hits; in the data active = inhibition above about 37%;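 note: 0% = vehicle and 100% = reference compound; higher means more displacement of ethidium bromide from the DNA hairpin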
# FID counter DR: compounds displacing fluorescent intercalator from DNA, dose response, counter-screen for HCV NS3 helicase inhibitor project, biochemical, fluorescence; 120 tested, under 10 active; IC50, µM; fluorescent intercalator displacement from DNA; AID 2172, 2009; shares compounds with NS3 helicase inh; call rule not given here
# TAAR1 nonsel count: nonselective antagonists in TAAR1 counter-screen cells, counter-screen for hTAAR1 antagonist project, cell-based, fluorescence, calcium | inhibition, % at 3 µM | counterscreen cell line, antagonist mode | AID 651780, 2012 | shares compounds with TAAR1 antagonist | 2,400 compounds, 77% hits; in the data active = inhibition above about 22%;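 note: CHO-Ga16 host cells stimulated with ATP at an EC80 level; 0% = agonist EC80 plus vehicle and 100% = vehicle without agonist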
# TAAR1 antag conf: human TAAR1 antagonists, retest of hits, confirmation, cell-based, fluorescence; TAAR1-expressing cells, fluorescence antagonist read-out; shares compounds with TAAR1 antagonist; 2,400 compounds, 40% hits; inhibition, % at 3 µM; in the data active = inhibition above about 49%;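 note: CHO-Ga16 host cells challenged with agonist PEA near its EC80; 0% = agonist at EC80 plus vehicle and 100% = vehicle with no agonist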
# Ga16 nonsel ag: calcium activation in Ga16-expressing cells, counter-screen for TAAR1 antagonist project, cell-based, fluorescence | AID 651953, 2012 | activation, % at 3 µM | shares compounds with TAAR1 antagonist | 2,400 compounds, 18% hits | agonist counterscreen; in the data active = activation above about 12%;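 note: 0% = vehicle wells and 100% = saturating stimulus response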
# TAAR1 ag counter: TAAR1 activation by candidate antagonists – cell-based, fluorescence, counter-screen for TAAR1 antagonist project. shares compounds with TAAR1 antagonist. hTAAR1 cell line, agonist mode. activation, % at 3 µM. 2,400 compounds, 2% hits. AID 651955, 2012; in the data active = activation above about 37%;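 note: CHO cells stably expressing TAAR1 with calcium dye readout; 0% = DMSO vehicle and 100% = full agonist response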
# rCAG bind conf: small molecules binding CAG repeat RNA – biochemical, fluorescence, confirmation; shares compounds with rCAG binder; r(CAG) RNA repeat, TO-PRO-1 dye displacement fluorescence; inhibition, % at 3 µM; 4,300 compounds, 70% hits; AID 652065, 2013;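 active = inhibition above a per-plate cutoff, the mean inhibition of sample wells plus 3 SD, cut at about 35% in these data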;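 note: loss of TO-PRO-1 fluorescence as compound displaces dye from 1x1 AA loop RNA; 0% = DMSO only wells and 100% = 100 µM mitoxantrone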
# DNA CAG counter: displacement of TO-PRO-1 from CAG DNA duplex, counter-screen for rCAG RNA repeat binder project, biochemical, fluorescence, TO-PRO-1 dye, d(CAG) DNA oligo. shares compounds with rCAG binder. d(CAG) DNA oligo TO-PRO-1 dye displacement. inhibition, % at 3 µM. 4,300 compounds, 94% hits. AID 652068, 2013;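 active = inhibition above its plate's cutoff, the mean test-well inhibition plus 3 SD, cut at about 4.8% in these data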;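 note: 0% = DNA dye mix with DMSO and 100% = 100 µM mitoxantrone; hits displace the dye from DNA and so lower well fluorescence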
# Active calls of the source: *; i = inactive; . = not tested or not shown. The list is not random: actives were taken first. Their share in the collection is about 3.7%.
SMILES,rCAG binder,TAAR1 antagonist,core dimer inh,TAAR1 ag,NS3 helicase inh,NS3 helicase cf,DNA FID counter,TAAR1 nonsel count,TAAR1 antag conf,Ga16 nonsel ag,TAAR1 ag counter,rCAG bind conf,DNA CAG counter,others
CCCCn1nnnc1C(C1CC1)N1CCC(n2c(=O)[nH]c3ccccc32)CC1 (stereo not given),1,73*,.,15,.,.,.,24*,45,10,20,.,.,
CC(=O)OC1C(O)C(C)OC(OC2C(OC(=O)C3CCC4C(C3)OC3(CC(OC(=O)/C=C/c5ccccc5)C(C)CO3)C43CO3)OC(C)C(O)C2OC(C)=O)C1O (stereo not given),3,8,.,1,.,.,.,.,.,.,.,.,.,
O=C1NC(=O)N(Cc2ccco2)C(=O)/C1=C\c1cccn1CCOc1ccc(Cl)cc1,35*,35,1,15,44*,25,-5,.,.,.,.,11,7.6*,
O=c1nc(/C=C/c2ccc(Cl)cc2Cl)cc(C(F)(F)F)[nH]1,49*,-8,.,-2,46*,70*,-16,.,.,.,.,38*,10*,
COc1ccc2nc(-c3ccc(CN4CCC(n5nnc6ccccc65)CC4)cc3)c(-c3ccccc3)nc2c1,10,50*,.,1,.,.,.,18,29,3,8,.,.,
COC(=O)C1=C(c2ccc(F)cc2OCc2ccccc2)C[C@@H]2CC[C@H]1N2C(=O)NCc1cccc(OC)c1,9,74*,.,11,.,.,.,29*,42,4,1,.,.,
CCN1C(=O)C(=C/C=C/c2ccco2)C(=O)N(CC)C1=S,56*,23,46,25,39*,75*,6,.,.,.,.,49*,17*,
CC(=O)C1CCC2C3CCC4CC(O)CCC4(C)C3C(=O)CC12C (stereo not given),-1,-13,.,3,.,.,.,.,.,.,.,.,.,
CC(=O)c1ccc2c(c1)C1C(Cl)C(Sc3ccccc3[N+](=O)[O-])CC1C(C(=O)O)N2 (stereo not given),87*,14,-2,2,41*,52*,7,.,.,.,.,95*,73*,
Cc1ccc2nc(-c3ccc(CN4CCC(n5nnc6ccccc65)CC4)cc3)c(-c3ccccc3)nc2c1,10,75*,.,1,.,.,.,27*,38,3,0,.,.,
O=c1[nH]c2ccccc2n1C1CCN(C(c2ccnc3ccccc23)c2nnnn2-c2ccc3c(c2)OCCO3)CC1 (stereo not given),8,66*,.,18,.,.,.,11,48,13*,48*,.,.,
CCC1(Cc2ccccc2)C(=O)NC(=S)N(C)C1=O (stereo not given),3,-22,.,5,.,.,.,.,.,.,.,.,.,
Cc1cc(OCC(=O)NCC(O)c2ccccc2)c2c3c(c(=O)oc2c1)CCCC3 (stereo not given),2,-25,-1,2,0,.,.,.,.,.,.,.,.,
COC(=O)C1C(c2ccc(F)cc2)CC2CCC1N2C (stereo not given),1,4,.,1,.,.,.,.,.,.,.,.,.,
O=C1NC(=S)N(c2ccccc2)C(=O)/C1=C/c1ccco1,89*,8,4,2,41*,69*,0,.,.,.,.,90*,63*,
N#Cc1ccc(CN2Cc3ccccc3-n3nncc3C2)cc1,0,-11,.,7,.,.,.,.,.,.,.,.,.,
COc1ccc(N2C(=O)NC(=O)/C(=C/c3ccc([N+](=O)[O-])s3)C2=O)cc1,69*,-23,1,2,39*,50*,0,.,.,.,.,50*,21*,FID counter DR=i
COc1ccc(-n2nnnc2C(CCc2ccccc2)N2CCC(n3c(=O)[nH]c4ccccc43)CC2)cc1 (stereo not given),14,57*,.,7,.,.,.,9,39,5,4,.,.,
O=P(Nc1ccccc1)(Nc1ccccc1)Oc1ccc(Cl)cc1,.,.,5,.,7,.,.,.,.,.,.,.,.,
CS(=O)(=O)N1Cc2cc(Br)ccc2-n2nncc2C1,3,-44,.,2,.,.,.,.,.,.,.,.,.,
O=P(O)(O)CN1CCNCCN(CP(=O)(O)O)CCNCC1,1,-11,.,1,.,.,.,.,.,.,.,.,.,
O=C(NC1CCCCC1)N1Cc2ccc(Br)cc2-n2nncc2C1,-1,-14,.,3,.,.,.,.,.,.,.,.,.,
CN(C)[C@@H]1C(=O)C(C(N)=O)=C(O)[C@@]2(O)C(=O)C3=C(O)c4c(O)cccc4[C@@](C)(O)[C@H]3[C@H](O)[C@@H]12,70*,-8,35,3,36*,97*,18,.,.,.,.,67*,34*,
COC(=O)C1=C(c2ccc(F)cc2OCc2ccccc2)C[C@@H]2CC[C@H]1N2C(=O)NCCOc1ccc(OC)cc1,4,59*,.,5,.,.,.,18,26,2,2,.,.,
Cc1ccc2nc(-c3ccc(CN4CCC(n5c(=O)[nH]c6ccccc65)CC4)cc3)c(-c3ccccc3)nc2c1,11,42,.,0,.,.,.,.,.,.,.,.,.,
CCN(CC)c1ccc(N=Cc2c(O)n(-c3ccccc3C)c(=O)[nH]c2=O)cc1,9,15,10,17,34,.,.,.,.,.,.,.,.,

# Screening data deposited in PubChem by The Scripps Research Institute Molecular Screening Center.
